Results as given in ChEMBL document CHEMBL4190321, “Novel 4/3-((4-oxo-5-(2-oxoindolin-3-ylidene)thiazolidin-2-ylidene)amino) benzenesulfonamides: Synthesis, carbonic anhydrase inhibitory activity, anticancer activity and molecular modelling studies” (Eur J Med Chem, 2017).

Key:
Carbonic anhydrase 9 = Carbonic anhydrase 9 (Homo sapiens, UniProt Q16790); assay: Inhibition of human transmembrane carbonic anhydrase 9 by stopped-flow CO2 hydrase assay
Caco-2 = assay: Antiproliferative activity against human Caco2 cells by MTT assay
MCF7 [1] = assay: Antiproliferative activity against human MCF7 cells by MTT assay
Carbonic anhydrase 1 = Carbonic anhydrase 1 (Homo sapiens, UniProt P00915); assay: Inhibition of human cytosolic carbonic anhydrase 1 by stopped-flow CO2 hydrase assay
Chain of Carbonic anhydrase 1 (P00915 whole entry): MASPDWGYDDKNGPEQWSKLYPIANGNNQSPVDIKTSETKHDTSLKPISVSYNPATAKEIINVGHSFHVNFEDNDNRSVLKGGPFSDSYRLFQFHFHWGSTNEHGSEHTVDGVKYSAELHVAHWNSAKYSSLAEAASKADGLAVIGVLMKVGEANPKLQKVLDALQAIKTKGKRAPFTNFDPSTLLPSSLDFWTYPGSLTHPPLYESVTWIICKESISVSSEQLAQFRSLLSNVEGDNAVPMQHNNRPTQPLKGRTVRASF

Carbonic anhydrase 2 = Carbonic anhydrase 2 (Homo sapiens, UniProt P00918); assay: Inhibition of human cytosolic carbonic anhydrase 2 by stopped-flow CO2 hydrase assay
Carbonic anhydrase 4 = Carbonic anhydrase 4 (Homo sapiens, UniProt P22748); assay: Inhibition of human transmembrane carbonic anhydrase 4 by stopped-flow CO2 hydrase assay
Chain of Carbonic anhydrase 4 (P22748 whole entry): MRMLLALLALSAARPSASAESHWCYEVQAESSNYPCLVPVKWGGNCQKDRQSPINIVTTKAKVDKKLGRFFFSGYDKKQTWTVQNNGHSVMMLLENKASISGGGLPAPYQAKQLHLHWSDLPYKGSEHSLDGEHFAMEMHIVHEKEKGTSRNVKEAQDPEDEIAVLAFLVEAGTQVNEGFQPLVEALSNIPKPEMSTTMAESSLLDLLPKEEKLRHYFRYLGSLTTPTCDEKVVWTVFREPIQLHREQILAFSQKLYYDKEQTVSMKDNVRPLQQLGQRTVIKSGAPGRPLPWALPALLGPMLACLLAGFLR

MCF7 [2] = assay: Induction of apoptosis in human MCF7 cells assessed as decrease in Bcl-2 expression at IC50 by ELISA relative to control; type: functional; design: scale not given: the % may be the effect or the level left
Procedure, shortened: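 MCF-7 cells were treated alongside a 1% DMSO control. Bcl-2 protein was measured with a colorimetric ELISA kit and reported in ng/ml. Data are mean ± SD of three separate experiments, and significance versus control was set at P < 0.05.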

Row | Structure (SMILES) | Ki (Carbonic anhydrase 9) | IC50 (Caco-2) | IC50 (MCF7 [1]) | Ki (Carbonic anhydrase 1) | Ki (Carbonic anhydrase 2) | Ki (Carbonic anhydrase 4) | Activity (MCF7 [2])
1 | NS(=O)(=O)c1ccc(/N=C2\NC(=O)/C(=C3/C(=O)Nc4ccc(Br)cc43)S2)cc1 | 0.0666 µM | 42.3 µM | 11.3 µM | – | – | – | –
2 | CN1C(=O)/C(=C2\S/C(=N/c3ccc(S(N)(=O)=O)cc3)NC2=O)c2cc(Cl)ccc21 | 0.123 µM | 42.3 µM | > 200 µM | – | – | – | –
3 | COc1cccc2c1C(=O)c1c(O)c3c(c(O)c1C2=O)C[C@@](O)(C(=O)CO)C[C@@H]3O[C@H]1C[C@H](N)[C@H](O)[C@H](C)O1 [DOXORUBICIN] | – | 3.83 µM | – | – | – | – | –
4 | NS(=O)(=O)c1ccc(/N=C2\NC(=O)/C(=C3/C(=O)Nc4ccc(Cl)cc43)S2)cc1 | 0.0624 µM | 20.3 µM | 3.96 µM | – | – | – | 45%
5 | NS(=O)(=O)c1ccc(/N=C2\NC(=O)/C(=C3/C(=O)N(Cc4ccccc4)c4ccc(Br)cc43)S2)cc1 | 0.321 µM | 57.8 µM | > 200 µM | – | – | – | –
6 | CN1C(=O)/C(=C2\S/C(=N/c3ccc(S(N)(=O)=O)cc3)NC2=O)c2ccccc21 | 0.146 µM | 163 µM | 51.9 µM | – | – | – | –
7 | NS(=O)(=O)c1ccc(/N=C2\NC(=O)/C(=C3/C(=O)N(Cc4ccccc4)c4ccccc43)S2)cc1 | 0.117 µM | > 200 µM | > 200 µM | – | – | – | –
8 | NS(=O)(=O)c1cccc(/N=C2\NC(=O)/C(=C3/C(=O)N(Cc4ccccc4)c4ccccc43)S2)c1 | 0.17 µM | 103 µM | > 200 µM | – | – | – | –
9 | NS(=O)(=O)c1ccc(/N=C2\NC(=O)/C(=C3/C(=O)N(Cc4ccccc4)c4ccc(Cl)cc43)S2)cc1 | 0.0906 µM | 13.7 µM | 124 µM | – | – | – | –
10 | Cc1cc(C)c2c(c1)/C(=C1/S/C(=N/c3ccc(S(N)(=O)=O)cc3)NC1=O)C(=O)N2 | 0.1 µM | 146 µM | > 200 µM | – | – | – | –
11 | Cc1ccc2c(c1)/C(=C1/S/C(=N/c3ccc(S(N)(=O)=O)cc3)NC1=O)C(=O)N2 | 0.0721 µM | 174 µM | > 200 µM | – | – | – | –

More lines, in order of falling Ki (Carbonic anhydrase 9), values ahead:

Row | Ki (Carbonic anhydrase 9) | IC50 (Caco-2) | IC50 (MCF7 [1]) | Ki (Carbonic anhydrase 1) | Ki (Carbonic anhydrase 2) | Ki (Carbonic anhydrase 4) | Structure (SMILES) | Activity (MCF7 [2])
12 | 0.062 µM | 5.87 µM | > 200 µM | – | – | – | NS(=O)(=O)c1cccc(/N=C2\NC(=O)/C(=C3/C(=O)Nc4ccc(Cl)cc43)S2)c1 | –
13 | 0.048 µM | 20.6 µM | > 200 µM | – | – | – | NS(=O)(=O)c1cccc(/N=C2\NC(=O)/C(=C3/C(=O)Nc4ccc([N+](=O)[O-])cc43)S2)c1 | –
14 | 0.047 µM | > 200 µM | > 200 µM | 0.631 µM | 0.023 µM | > 10 µM | NS(=O)(=O)c1ccc(/N=C2\NC(=O)/C(=C3/C(=O)Nc4ccccc43)S2)cc1 | –
15 | 0.0389 µM | 13.2 µM | 196 µM | – | – | – | CN1C(=O)/C(=C2\S/C(=N/c3ccc(S(N)(=O)=O)cc3)NC2=O)c2cc(Br)ccc21 | –
16 | 0.0341 µM | 13.8 µM | > 200 µM | – | – | – | NS(=O)(=O)c1ccc(/N=C2\NC(=O)/C(=C3/C(=O)Nc4ccc([N+](=O)[O-])cc43)S2)cc1 | –
17 | 0.0266 µM | 59.9 µM | 20.5 µM | – | – | – | NS(=O)(=O)c1ccc(/N=C2\NC(=O)/C(=C3/C(=O)Nc4ccc(F)cc43)S2)cc1 | –
18 | 0.0247 µM | 8.39 µM | > 200 µM | – | – | – | COc1ccc2c(c1)/C(=C1/S/C(=N/c3cccc(S(N)(=O)=O)c3)NC1=O)C(=O)N2 | –
19 | 0.0231 µM | 98.3 µM | 125 µM | – | – | > 10 µM | COc1ccc2c(c1)/C(=C1/S/C(=N/c3ccc(S(N)(=O)=O)cc3)NC1=O)C(=O)N2 | –
20 | 0.0177 µM | – | – | – | – | – | NS(=O)(=O)c1cccc(/N=C2\NC(=O)CS2)c1 | –
21 | 0.0161 µM | 12.1 µM | > 200 µM | – | – | – | NS(=O)(=O)c1cccc(/N=C2\NC(=O)/C(=C3/C(=O)Nc4ccccc43)S2)c1 | –
22 | 0.0159 µM | 10.8 µM | > 200 µM | – | – | – | NS(=O)(=O)c1cccc(/N=C2\NC(=O)/C(=C3/C(=O)Nc4ccc(Br)cc43)S2)c1 | –
23 | 0.0045 µM | – | – | – | – | – | NS(=O)(=O)c1ccc(NC2=NC(=O)CS2)cc1 | –
